Experimental data taken from article PMC3144551 (Science signaling, 2011).
Entries after “also recorded” stand apart in the source; their conditions may differ.

What was measured:
[1] = system: MrgprA3; test: Calcium imaging of MrgprA3-expressing CHO cells; type: cell-based, mouse; conditions: chloroquine 100 µM; n = 155 cells
Method in brief: (§1)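 Each receptor was transfected individually into CHO cells. Cells were loaded with fura-2 acetoxymethyl ester for 45 min at 37°C, washed, and imaged at 340- and 380-nm excitation to detect intracellular free Ca2+. There were at least three independent experiments, with at least 100 cells analysed each time.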

[2] = system: WT DRG neurons electroporated with siRNA; test: Calcium imaging of WT DRG neurons electroporated with siRNA; type: cell-based, mouse; conditions: CQ 1 mM
[3] = target: T1, MrgprC11 (Mus musculus, UniProt Q8CIP3); test: Calcium imaging of MrgprC11-expressing CHO cells; type: cell-based; conditions: for activation of MrgprC11 (calcium response): MrgprC11-expressing CHO cells, concentration not given
T1 sequence (Q8CIP3 1-322): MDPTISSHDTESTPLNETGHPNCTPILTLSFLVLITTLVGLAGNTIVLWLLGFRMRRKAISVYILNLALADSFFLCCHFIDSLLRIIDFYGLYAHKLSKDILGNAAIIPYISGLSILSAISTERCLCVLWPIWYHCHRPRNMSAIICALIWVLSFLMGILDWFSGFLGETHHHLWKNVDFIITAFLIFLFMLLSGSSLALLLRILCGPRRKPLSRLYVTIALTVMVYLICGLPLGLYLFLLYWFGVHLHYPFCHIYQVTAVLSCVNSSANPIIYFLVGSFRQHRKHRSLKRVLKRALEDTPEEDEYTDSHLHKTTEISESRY

[4] = system: human subjects; conditions: ref [5], cited from earlier work
[5] = system: human MrgprX1; test: Calcium imaging of MrgprX1-expressing CHO cells; type: cell-based; conditions: Ca^2+ imaging, fig. S4
Method in brief: as §1

[6] = system: human MrgprX4; test: Calcium imaging of MrgprX4-expressing CHO cells; type: cell-based; conditions: Ca^2+ imaging, fig. S4
Method in brief: as §1

[7] = system: human MrgprX3; test: Calcium imaging of MrgprX3-expressing CHO cells; type: cell-based; conditions: Ca^2+ imaging, fig. S4
Method in brief: as §1

[8] = system: human MrgprX2; test: Calcium imaging of MrgprX2-expressing CHO cells; type: cell-based; conditions: Ca^2+ imaging, fig. S4
Method in brief: as §1

[9] = target: T1, MrgprC11; conditions: ref [8], [11]; cited from earlier work
[10] = system: DRG neurons; test: Whole-cell current-clamp recording of cultured DRG neurons; type: cell-based, mouse; conditions: n = 6; perfused with 1 mM SLIGRL or BAM(8–22) for 20 s, pH 7.38, room temperature (~25°C)
[11] = system: mice; conditions: cited from earlier work
[12] = target: T1, MrgprC11; test: Calcium imaging of Mrgpr-clusterΔ^−/− DRG neurons electroporated with MrgprC11; type: cell-based; conditions: MrgprC11-expressing Mrgpr-clusterΔ^−/− neurons, n = 66; BAM(8–22) 2 µM
[13] = system: mouse hindpaws; test: Thermal hyperalgesia, paw withdrawal latency to radiant heat; type: in vivo; conditions: trypsin 100 ng, 10 µl, intraplantar; WT n = 7, Mrgpr-clusterΔ^−/− n = 8, PAR2^−/− n = 10
[14] = system: mice; test: Scratching behavior after injection into the nape of the neck; type: in vivo, mouse; conditions: trypsin 200 µg, 50 µl, PAR2^−/− n = 6 vs WT n = 6
Method in brief: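 Male mice aged 2 to 3 months (20 to 30 g) were backcrossed to C57BL/6 for at least 10 generations and scored blind to genotype. A scratching bout was continuous hindpaw scratching directed at the injection site. Bouts were counted in 5-min intervals over a 30-min observation period after injection.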

CCN(CC)CCCC(C)Nc1ccnc2cc(Cl)ccc12 (stereo not shown) [chloroquine]
calcium response, MrgprA3-expressing CHO cells [1]: could be activated by chloroquine; also recorded: responded | chloroquine sensitivity ([2]; WT DRG neurons + MrgprA3 siRNA): abolished the chloroquine response | chloroquine sensitivity ([2]; WT DRG neurons + MrgprA3 siRNA, listed as CQ): completely abolished CQ sensitivity | chloroquine sensitivity ([2]; WT DRG neurons + MrgprC11 siRNA, n = 7 CQ-sensitive neurons): still sensitive

LRGILS-NH2
activation of MrgprC11 (calcium response) [3]: None of these derivatives induced significant calcium responses in cells

SLIGKV
itch in human subjects ([4]; intracutaneous injection, low millimolar range): provokes itch in human subjects | calcium response, MrgprX1-expressing CHO cells [5]: insensitive to the peptide | calcium response, MrgprX4-expressing CHO cells [6]: insensitive to the peptide | calcium response, MrgprX3-expressing CHO cells [7]: insensitive to the peptide | calcium response, MrgprX2-expressing CHO cells [8]: exhibited a response

SLIGRL [SLIGRL without amidation (−NH2)]
activation of MrgprC11 (calcium response) [3]: None of these derivatives induced significant calcium responses in cells

bovine adrenal medulla peptide [BAM(8–22)]
agonism at MrgprC11 [9]: specific agonist for MrgprC11 | action potentials evoked in SLIGRL-sensitive WT DRG neurons [10]: All of them also generated action potentials | evoked scratching in Mrgpr-clusterΔ^−/− mice ([11]; Mrgpr-clusterΔ^−/− mice, ref [8]): reduced | Mrgpr-dependent scratching response ([11]; ref [8]): induces an Mrgpr-dependent scratching response | increase in [Ca^2+]i [12]: showed increased [Ca^2+]i | calcium response, MrgprC11-expressing CHO cells ([3]; BAM(8–22) 2 µM, n = 150 cells): responded

trypsin
itch in humans ([4]; skin application, [6]): induces itch in humans | scratching response to trypsin in mice ([11]; injection into nape of neck, ref [4]): induces a scratching response | scratching behavior in mice ([11]; intradermal injection, ref [3], [4]): elicit scratching behavior in mice | trypsin-induced thermal hyperalgesia (paw withdrawal latency) [13]: comparable among wild-type, Mrgpr knockout, and PAR2 knockout mice; also recorded: comparable among the three groups | trypsin-induced scratching in PAR2^−/− mice [14]: significantly stronger in PAR2^−/− mice; also recorded: scratched significantly more than did wild-type controls
